Test results reported in ChEMBL document CHEMBL5512684 (J Med Chem, 2024).
Peptide text beside a SMILES is read from it.

What was measured:
[1] = target: T1, Neuronal acetylcholine receptor subunit alpha-7 (Homo sapiens, UniProt P36544); test: Antagonist activity at human alpha7 nAChR expressed in Xenopus laevis oocytes assessed as inhibition of Ach-induced response at -70 mV holding potential measured after 5 mins by two electrode voltage-clamp electrophysiology method; assay type: cell-based, Oocyte
T1 sequence (P36544 whole entry, the tested form may be a part): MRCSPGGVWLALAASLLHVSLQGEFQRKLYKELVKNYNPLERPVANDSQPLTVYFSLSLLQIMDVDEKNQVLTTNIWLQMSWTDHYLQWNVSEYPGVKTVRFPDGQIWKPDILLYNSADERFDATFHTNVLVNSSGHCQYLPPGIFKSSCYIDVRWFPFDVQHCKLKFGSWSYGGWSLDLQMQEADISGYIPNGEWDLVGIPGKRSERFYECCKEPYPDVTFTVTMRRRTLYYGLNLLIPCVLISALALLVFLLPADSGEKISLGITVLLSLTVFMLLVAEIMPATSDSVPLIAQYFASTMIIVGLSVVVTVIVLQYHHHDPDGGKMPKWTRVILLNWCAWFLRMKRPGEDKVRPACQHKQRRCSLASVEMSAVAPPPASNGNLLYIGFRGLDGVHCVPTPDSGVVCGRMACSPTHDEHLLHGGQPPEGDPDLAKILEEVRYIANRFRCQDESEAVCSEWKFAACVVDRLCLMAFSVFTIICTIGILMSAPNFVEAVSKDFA
Method in brief: (§1)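 TEVC at −70 mV after 1–4 days, perfusion ~3 mL/min, saline pH 7.4 with BSA. ACh 3 mM for α10, 100 μM for α7. α7 pulses 500 ms, α10 1 s, every 60 s. Peptide perfused up to 1 μM, static 5-min bath above.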

[2] = target: Neuronal acetylcholine receptor; alpha9/alpha10 (Homo sapiens, UniProt Q9GZZ6+Q9UGM1); test: Antagonist activity at human alpha9alpha10 nAChR expressed in Xenopus laevis oocytes assessed as inhibition of Ach-induced response at -70 mV holding potential measured after 5 mins by two electrode voltage-clamp electrophysiology method; assay type: cell-based, Oocyte
Sequence of Neuronal acetylcholine receptor; alpha9/alpha10 (Q9UGM1 whole entry): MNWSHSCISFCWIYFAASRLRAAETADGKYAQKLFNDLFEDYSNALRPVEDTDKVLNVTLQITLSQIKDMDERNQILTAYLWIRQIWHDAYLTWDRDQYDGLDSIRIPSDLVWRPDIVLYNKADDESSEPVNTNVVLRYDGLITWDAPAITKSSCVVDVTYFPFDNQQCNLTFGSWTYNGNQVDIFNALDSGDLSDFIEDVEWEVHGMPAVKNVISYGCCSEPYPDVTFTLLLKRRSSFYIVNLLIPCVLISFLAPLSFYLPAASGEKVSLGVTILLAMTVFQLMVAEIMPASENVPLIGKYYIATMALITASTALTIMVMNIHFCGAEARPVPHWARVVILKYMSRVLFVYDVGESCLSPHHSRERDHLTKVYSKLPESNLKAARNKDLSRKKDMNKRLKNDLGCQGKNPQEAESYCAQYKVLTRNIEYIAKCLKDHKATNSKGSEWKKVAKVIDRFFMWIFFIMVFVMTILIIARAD
Sequence of Neuronal acetylcholine receptor; alpha9/alpha10 (Q9GZZ6 whole entry): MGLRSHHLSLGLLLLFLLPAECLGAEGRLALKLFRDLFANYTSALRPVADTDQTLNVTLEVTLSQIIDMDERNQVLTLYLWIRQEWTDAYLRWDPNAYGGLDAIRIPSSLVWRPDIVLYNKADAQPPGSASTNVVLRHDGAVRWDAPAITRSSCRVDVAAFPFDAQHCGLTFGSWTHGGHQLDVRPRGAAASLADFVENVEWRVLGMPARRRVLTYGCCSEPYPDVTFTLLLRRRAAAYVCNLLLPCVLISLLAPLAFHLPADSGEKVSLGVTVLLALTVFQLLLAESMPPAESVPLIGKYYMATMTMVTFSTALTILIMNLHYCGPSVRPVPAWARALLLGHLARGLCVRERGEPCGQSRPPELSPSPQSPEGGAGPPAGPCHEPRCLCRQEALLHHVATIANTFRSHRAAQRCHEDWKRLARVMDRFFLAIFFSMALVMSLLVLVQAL

[3] = target: T2, Neuronal acetylcholine receptor subunit alpha-9 (Homo sapiens, UniProt Q9UGM1); test: Antagonist activity at human alpha9 nAChR expressed in Xenopus laevis oocytes assessed as inhibition of Ach-induced response by measuring residual activity at 10 uM at -70 mV holding potential measured after 5 mins by two electrode voltage-clamp electrophysiology method relative to control; assay type: cell-based; details: Oocyte
T2 sequence (Q9UGM1 whole entry): as the sequence (Q9UGM1 whole entry) above
Method in brief: (§2)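 Single-point test at 10 μM peptide, applied for 5 min in a static bath to oocytes under TEVC at −70 mV. ACh 100 μM (α7, α9, α9α10) or 3 mM (α10), pulsed every 60 s. The ACh response was normalized to the response after a 5-min bath application of control saline.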

[4] = target: T3, Neuronal acetylcholine receptor; alpha9/alpha10 (Homo sapiens) (UniProt Q9UGM1+Q9GZZ6); test: (§3) Antagonist activity at human alpha9alpha10 nAChR expressed in Xenopus laevis oocytes assessed as inhibition of Ach-induced response by measuring residual activity at 10 uM at -70 mV holding potential measured after 5 mins by two electrode voltage-clamp electrophysiology method relative to control; assay type: cell-based; details: Oocyte; method in brief: as §2
[5] = target: T2, Neuronal acetylcholine receptor subunit alpha-9; test: Antagonist activity at human alpha9 nAChR expressed in Xenopus laevis oocytes assessed as inhibition of Ach-induced response at -70 mV holding potential measured after 5 mins by two electrode voltage-clamp electrophysiology method; assay type: cell-based, Oocyte
Method in brief: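 Human α9 or α9α10 cRNA in stage IV–V oocytes kept at 16 °C; α9-only oocytes incubated with 5 mM choline. TEVC at −70 mV, 1–4 days post-injection. 1 s pulses of 100 μM ACh every 60 s until responses were stable. Peptide perfused (≤1 μM) and responses normalized to the mean of three control responses. Above 1 μM, 5-min static bath normalized to a 5-min control-saline bath.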

[6] = target: Neuronal acetylcholine receptor; alpha3/beta2 (Homo sapiens, UniProt P17787+P32297); test: Antagonist activity at human alpha3beta2 nAChR expressed in Xenopus laevis oocytes assessed as inhibition of Ach-induced response at -70 mV holding potential measured after 5 mins by two electrode voltage-clamp electrophysiology method; assay type: cell-based, Oocyte
Sequence of Neuronal acetylcholine receptor; alpha3/beta2 (P17787 whole entry, the tested form may be a part): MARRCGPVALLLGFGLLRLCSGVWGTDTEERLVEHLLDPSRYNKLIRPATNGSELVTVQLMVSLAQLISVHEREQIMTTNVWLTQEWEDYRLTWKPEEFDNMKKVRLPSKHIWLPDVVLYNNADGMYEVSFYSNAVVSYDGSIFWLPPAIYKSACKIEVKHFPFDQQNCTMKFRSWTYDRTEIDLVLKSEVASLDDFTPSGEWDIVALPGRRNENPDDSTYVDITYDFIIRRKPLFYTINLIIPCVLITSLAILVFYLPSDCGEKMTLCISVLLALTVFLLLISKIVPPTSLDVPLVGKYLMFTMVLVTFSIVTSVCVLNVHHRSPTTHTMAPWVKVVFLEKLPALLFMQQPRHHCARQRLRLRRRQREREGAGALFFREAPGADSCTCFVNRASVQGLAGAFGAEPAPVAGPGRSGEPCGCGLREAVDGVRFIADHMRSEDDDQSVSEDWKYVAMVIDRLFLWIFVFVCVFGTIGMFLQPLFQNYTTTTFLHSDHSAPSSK
Sequence of Neuronal acetylcholine receptor; alpha3/beta2 (P32297 whole entry, the tested form may be a part): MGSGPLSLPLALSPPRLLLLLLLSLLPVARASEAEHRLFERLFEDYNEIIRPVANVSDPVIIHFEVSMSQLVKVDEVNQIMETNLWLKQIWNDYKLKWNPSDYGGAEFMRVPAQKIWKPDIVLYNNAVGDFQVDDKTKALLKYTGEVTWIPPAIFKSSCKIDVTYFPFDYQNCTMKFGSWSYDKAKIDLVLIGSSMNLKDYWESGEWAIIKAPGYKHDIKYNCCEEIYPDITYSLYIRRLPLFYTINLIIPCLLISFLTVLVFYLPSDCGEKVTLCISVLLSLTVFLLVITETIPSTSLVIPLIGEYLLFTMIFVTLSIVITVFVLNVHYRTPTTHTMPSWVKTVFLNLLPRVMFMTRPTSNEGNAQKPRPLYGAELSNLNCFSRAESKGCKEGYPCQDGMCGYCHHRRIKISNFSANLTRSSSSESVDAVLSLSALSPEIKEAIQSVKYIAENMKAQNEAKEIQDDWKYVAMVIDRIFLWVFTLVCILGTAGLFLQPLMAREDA
Method in brief: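 Oocytes expressing human α3β2 nAChRs were clamped at −70 mV by TEVC 1–4 days after cRNA injection and gravity-perfused with HEPES-buffered saline, pH 7.4. ACh was pulsed every 60 s until responses were stable. Peptide was perfused up to 1 μM, or given as a 5-min static bath above 1 μM. Responses were normalized to control ACh responses.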

[7] = organism: Homo sapiens; test: (§4) Selectivity index, ratio of IC50 for antagonist activity at human alpha9alpha10 nAChR expressed in Xenopus laevis oocytes assessed as inhibition of Ach-induced response to IC50 for antagonist activity at human alpha3beta2 nAChR expressed in Xenopus laevis oocytes assessed as inhibition of Ach-induced response; assay type: cell-based
[8] = organism: Homo sapiens; test: as §4, with “alpha10” for “alpha9alpha10”; assay type: cell-based
[9] = organism: Homo sapiens; test: as §4, with “alpha7” for “alpha9alpha10”; assay type: cell-based
[10] = target: T1, Neuronal acetylcholine receptor subunit alpha-7; test: (§5) Antagonist activity at human alpha7 nAChR expressed in Xenopus laevis oocytes assessed as inhibition of Ach-induced response by measuring residual activity at 10 uM at -70 mV holding potential measured after 5 mins by two electrode voltage-clamp electrophysiology method relative to control; assay type: cell-based; details: Oocyte; method in brief: as §2
[11] = target: T4, Neuronal acetylcholine receptor subunit alpha-10 (Homo sapiens, UniProt Q9GZZ6); test: Antagonist activity at human alpha10 nAChR expressed in Xenopus laevis oocytes assessed as inhibition of Ach-induced response at -70 mV holding potential measured after 5 mins by two electrode voltage-clamp electrophysiology method; assay type: cell-based, Oocyte; method in brief: as §1
T4 sequence (Q9GZZ6 whole entry): as the sequence (Q9GZZ6 whole entry) above

[12] = organism: Homo sapiens; test: as §4, with “alpha9” for “alpha9alpha10”; assay type: cell-based
[13] = target: T4, Neuronal acetylcholine receptor subunit alpha-10; test: Antagonist activity at human alpha10 nAChR expressed in Xenopus laevis oocytes assessed as inhibition of Ach-induced response by measuring residual activity at 10 uM at -70 mV holding potential measured after 5 mins by two electrode voltage-clamp electrophysiology method relative to control; assay type: cell-based; details: Oocyte; method in brief: as §2
[14] = target: T1, Neuronal acetylcholine receptor subunit alpha-7; test: as §5, with “assessed as” for “by measuring”, “potential preincubated for 5 mins followed by peptide washout and” for “potential”, “15” for “5”, “(reference value: 0.5 +/- 0.2%)” for “relative to control”; assay type: cell-based; details: Oocyte
Method in brief: (§6)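 Recovery of ACh-evoked responses was then followed during peptide washout for 15 min. Values are given as percent of control responses.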

[15] = target: T3, Neuronal acetylcholine receptor; alpha9/alpha10 (Homo sapiens); test: as §3, with “assessed as” for “by measuring”, “potential preincubated for 5 mins followed by peptide washout and” for “potential”, “15” for “5”, “(reference value: 0.5%)” for “relative to control”; assay type: cell-based; details: Oocyte, filed as antagonist; method in brief: as §6
[16] = target: T3, Neuronal acetylcholine receptor; alpha9/alpha10 (Homo sapiens); test: as §3, with “assessed as” for “by measuring”, “potential preincubated for 5 mins followed by peptide washout and” for “potential”, “15” for “5”, “(reference value: 3 +/- 2%)” for “relative to control”; assay type: cell-based; details: Oocyte; method in brief: as §6
[17] = target: T1, Neuronal acetylcholine receptor subunit alpha-7; test: as §5, with “assessed as” for “by measuring”, “potential preincubated for 5 mins followed by peptide washout and” for “potential”, “15” for “5”, “(reference value: 30 +/- 9%)” for “relative to control”; assay type: cell-based; details: Oocyte; method in brief: as §6

Row | SMILES | IC50 [1] | IC50 [2] | Activity ([4]; filed as antagonist) | Activity ([10]; filed as antagonist) | also measured
1 | C[C@H](NC(=O)[C@H](CCCNC(=N)N)NC(=O)[C@H](CO)NC(=O)[C@H](CCCNC(=N)N)NC(=O)[C@H](CO)NC(=O)[C@H](CS)NC(=O)[C@H](C)NC(=O)[C@@H]1CCCN1C(=O)[C@H](Cc1c[nH]cn1)NC(=O)[C@H](CO)NC(=O)[C@H](CS)NC(=O)[C@H](CS)NC(=O)CN)C(=O)N[C@@H](CO)C(=O)N[C@@H](CO)C(=O)N[C@@H](CS)C(=O)O (H-GCCSHPACSRSRASSC-OH) | 5400 nM | > 10000 nM |  |  | 
2 | CC[C@H](C)[C@H](NC(=O)[C@H](CCC(=O)O)NC(=O)[C@@H]1CCCN1C(=O)[C@H](Cc1c[nH]cn1)NC(=O)[C@H](CC(=O)O)NC(=O)[C@@H](NC(=O)[C@H](CC(N)=O)NC(=O)[C@H](CS)NC(=O)[C@H](C)NC(=O)[C@@H]1CCCN1C(=O)[C@H](Cc1c[nH]cn1)NC(=O)[C@H](CO)NC(=O)[C@H](CS)NC(=O)[C@H](CS)NC(=O)CN)C(C)C)C(=O)N[C@@H](CS)C(=O)O | > 10000 nM | > 10000 nM |  |  | Activity [3]: 91%; Activity [4]: 103%; IC50 [5]: > 10000 nM; IC50 [6]: 25.4 nM; Ratio IC50 [7]: > 400; Ratio IC50 [8]: > 400; Ratio IC50 [9]: > 400; Activity [10]: 81%; IC50 [11]: > 10000 nM; Ratio IC50 [12]: > 400; Activity [13]: 74%
3 | C[C@H](NC(=O)[C@H](CCCNC(=N)N)NC(=O)[C@H](CCCNC(=N)N)NC(=O)[C@H](Cc1c[nH]cn1)NC(=O)[C@H](CO)NC(=O)[C@H](CS)NC(=O)[C@H](C)NC(=O)[C@@H]1CCCN1C(=O)[C@H](Cc1c[nH]cn1)NC(=O)[C@H](CO)NC(=O)[C@H](CS)NC(=O)[C@H](CS)NC(=O)CN)C(=O)N[C@@H](CCCNC(=N)N)C(=O)N[C@@H](CO)C(=O)N[C@@H](CS)C(=O)O (H-GCCSHPACSHRRARSC-OH) | 10100 nM | 1290 nM | 6% | 46% | 
4 | C[C@H](NC(=O)[C@H](CCCNC(=N)N)NC(=O)[C@H](CO)NC(=O)[C@@H]1CCCN1C(=O)[C@H](CO)NC(=O)[C@H](CS)NC(=O)[C@H](C)NC(=O)[C@@H]1CCCN1C(=O)[C@H](Cc1c[nH]cn1)NC(=O)[C@H](CO)NC(=O)[C@H](CS)NC(=O)[C@H](CS)NC(=O)CN)C(=O)N[C@@H](CO)C(=O)N[C@@H](CO)C(=O)N[C@@H](CS)C(=O)O (H-GCCSHPACSPSRASSC-OH) | > 10000 nM |  |  |  | 
5 | C[C@H](NC(=O)[C@H](CCCNC(=N)N)NC(=O)[C@H](CCCNC(=N)N)NC(=O)[C@H](CCCNC(=N)N)NC(=O)[C@H](CO)NC(=O)[C@H](CS)NC(=O)[C@H](C)NC(=O)[C@@H]1CCCN1C(=O)[C@H](Cc1c[nH]cn1)NC(=O)[C@H](CO)NC(=O)[C@H](CS)NC(=O)[C@H](CS)NC(=O)CN)C(=O)N[C@@H](CCCNC(=N)N)C(=O)N[C@@H](CO)C(=O)N[C@@H](CS)C(=O)O (H-GCCSHPACSRRRARSC-OH) | 177 nM | 98.1 nM | 1% | 1.4% | Activity [14]: 99%; Activity [15]: 21%
6 | C[C@H](NC(=O)[C@H](CCCNC(=N)N)NC(=O)[C@H](CCCNC(=N)N)NC(=O)[C@H](Cc1c[nH]cn1)NC(=O)[C@H](CO)NC(=O)[C@H](CCCCN)NC(=O)[C@H](CS)NC(=O)[C@H](C)NC(=O)[C@@H]1CCCN1C(=O)[C@H](Cc1c[nH]cn1)NC(=O)[C@H](CO)NC(=O)[C@H](CS)NC(=O)[C@H](CS)NC(=O)CN)C(=O)N[C@@H](CCCNC(=N)N)C(=O)N[C@@H](CS)C(=O)O (H-GCCSHPACKSHRRARC-OH) | 1890 nM | 133 nM | 0.7% | 13% | 
7 | C[C@H](NC(=O)[C@H](CCCNC(=N)N)NC(=O)[C@H](CCCNC(=N)N)NC(=O)[C@@H]1CCCN1C(=O)[C@H](CO)NC(=O)[C@H](CS)NC(=O)[C@H](C)NC(=O)[C@@H]1CCCN1C(=O)[C@H](Cc1c[nH]cn1)NC(=O)[C@H](CO)NC(=O)[C@H](CS)NC(=O)[C@H](CS)NC(=O)CN)C(=O)N[C@@H](CCCNC(=N)N)C(=O)N[C@@H](CO)C(=O)N[C@@H](CS)C(=O)O (H-GCCSHPACSPRRARSC-OH) | 2120 nM | 1120 nM | 10% | 16% | Activity [16]: 99%; Activity [17]: 97%
